ChEMBL document CHEMBL1134608, “Nucleosides and nucleotides. 200. Reinvestigation of 5'-N-ethylcarboxamidoadenosine derivatives: structure-activity relationships for P(3) purinoceptor-like proteins” (J Med Chem, 2001)

Experiments:
[1] = target: Adenosine receptor A2a (Rattus norvegicus, UniProt P30543); assay: Binding affinity for Adenosine A2A receptor in rat brain membranes using [3H]CGS-21680; assay type: cell membranes
[2] = target: T1, Adenosine receptor A3 (Rattus norvegicus, UniProt P28647); assay: Binding affinity for adenosine A3 receptor in CHO cell membranes using [125I]IB-MECA
T1 sequence (P28647 whole entry): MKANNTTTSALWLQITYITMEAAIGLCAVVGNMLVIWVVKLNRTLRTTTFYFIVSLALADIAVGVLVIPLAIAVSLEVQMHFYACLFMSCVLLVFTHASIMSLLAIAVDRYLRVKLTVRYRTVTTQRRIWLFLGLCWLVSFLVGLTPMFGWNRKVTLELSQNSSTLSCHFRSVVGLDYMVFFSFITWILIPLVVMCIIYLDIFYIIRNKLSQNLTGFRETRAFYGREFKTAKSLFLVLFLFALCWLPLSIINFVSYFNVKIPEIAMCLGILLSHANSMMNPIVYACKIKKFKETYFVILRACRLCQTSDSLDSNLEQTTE

[3] = target: T2, Adenosine receptor A2b (Rattus norvegicus) (UniProt P29276); assay: Agonist activity as cAMP production in CHO cells expressing rat Adenosine A2B receptor at 100 uM; assay type: functional, cell-based
T2 sequence (whole entry): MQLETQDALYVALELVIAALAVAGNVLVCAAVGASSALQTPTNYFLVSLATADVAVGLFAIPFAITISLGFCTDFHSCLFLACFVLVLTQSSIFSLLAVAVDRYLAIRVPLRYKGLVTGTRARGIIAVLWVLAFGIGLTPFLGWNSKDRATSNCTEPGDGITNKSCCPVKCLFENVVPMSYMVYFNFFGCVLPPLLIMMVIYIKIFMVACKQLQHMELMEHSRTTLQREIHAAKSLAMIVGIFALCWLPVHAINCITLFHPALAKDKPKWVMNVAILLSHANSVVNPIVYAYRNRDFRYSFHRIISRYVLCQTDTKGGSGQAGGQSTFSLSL
Method in brief: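 Rat A2B receptor cDNA transfected into CHO cells; agonism read as cAMP production with test compound at 100 µM, given as percentage of NECA-induced activity.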

[4] = species: Rattus norvegicus; assay: Ratio of affinity for A1 AND P3LP receptor
[5] = target: T3, Adenosine receptor A1 (Rattus norvegicus, UniProt P25099); assay: Binding activity against Adenosine A1 receptor from rat brain membranes using [3H]8-cyclopentyl-1,3-dipropylxanthine (DPCPX)
T3 sequence (P25099 whole entry): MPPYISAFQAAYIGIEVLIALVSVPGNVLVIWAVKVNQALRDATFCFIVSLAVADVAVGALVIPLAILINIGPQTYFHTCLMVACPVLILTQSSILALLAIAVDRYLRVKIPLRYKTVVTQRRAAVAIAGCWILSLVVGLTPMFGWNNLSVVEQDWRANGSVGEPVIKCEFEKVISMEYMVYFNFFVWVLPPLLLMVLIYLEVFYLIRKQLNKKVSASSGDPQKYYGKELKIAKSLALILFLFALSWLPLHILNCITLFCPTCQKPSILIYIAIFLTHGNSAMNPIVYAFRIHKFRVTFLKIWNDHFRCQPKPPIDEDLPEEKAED

[6] = species: Rattus norvegicus; assay: Ratio of affinity for A2A and P3LP receptors
[7] = species: Rattus norvegicus; assay: Ratio of affinity for A3 and P3LP receptors

Sequence of Adenosine receptor A2a (P30543 whole entry): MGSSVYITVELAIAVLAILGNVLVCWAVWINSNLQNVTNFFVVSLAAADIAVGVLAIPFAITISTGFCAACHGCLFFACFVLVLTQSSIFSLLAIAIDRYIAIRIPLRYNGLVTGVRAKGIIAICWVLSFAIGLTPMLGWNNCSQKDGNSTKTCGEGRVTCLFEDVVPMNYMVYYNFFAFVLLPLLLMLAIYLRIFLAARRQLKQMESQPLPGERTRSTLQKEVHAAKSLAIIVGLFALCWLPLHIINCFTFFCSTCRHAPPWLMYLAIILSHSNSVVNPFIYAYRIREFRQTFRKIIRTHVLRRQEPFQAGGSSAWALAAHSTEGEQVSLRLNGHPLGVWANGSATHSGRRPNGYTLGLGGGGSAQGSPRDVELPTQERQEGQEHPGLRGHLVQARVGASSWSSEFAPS

| Structure (SMILES) | Ki [1] | Ki [2] | Activity [3] | Ratio [4] | Ki [5] | Ratio [6] | Ratio [7] |
| --- | --- | --- | --- | --- | --- | --- | --- |
| Nc1ncnc2c1ncn2[C@@H]1O[C@H](C(=O)NC2CCCCC2)[C@@H](O)[C@H]1O | 2500 nM | 15100 nM | 1.9% | 275 | 5020 nM | 137 | 830 |
| C#CC(O)[C@H]1O[C@@H](n2cnc3c(N)ncnc32)[C@H](O)[C@@H]1O (some centres not stated) | 2110 nM | 310000 nM | 10% | 44.9 | 897 nM | 105 | 15500 |
| CCNC(=O)[C@H]1O[C@@H](n2cnc3c(N)ncnc32)[C@H](O)[C@@H]1O | – | – | 100 | – | – | – | – |
| CCCCCNC(=O)[C@H]1O[C@@H](n2cnc3c(N)ncnc32)[C@H](O)[C@@H]1O | 605 nM | 5560 nM | 3.4% | 80.2 | 979 nM | 49.6 | 456 |
